Laboratory results: ChEMBL document CHEMBL3124924, “Bifunctional ethyl 2-amino-4-methylthiazole-5-carboxylate derivatives: synthesis and in vitro biological evaluation as antimicrobial and anticancer agents” (2014)
Converted amounts (≈) assume the structure as drawn.

system: Escherichia coli; assay: Antibacterial activity against Escherichia coli ATCC 25922 assessed as growth inhibition at 1 mg/mL after 24 hrs by agar-cup diffusion method; format: functional; conditions: ATCC 25922, 24 h, read-out: DIZ
Method in brief: (§1)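 Agar-cup diffusion: 1 mL of 6 h broth culture seeded per 100 mL molten sterile agar at 45 °C and poured into plates. 8 mm cups cut, each filled with 0.1 mL of 1 mg/mL test solution. Incubated 37 °C for 24 h, 48 h for C. albicans. DMSO control per organism. Inhibition zone diameter in mm, mean of three measurements.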

Compound | zone of inhibition at 1000 µg/mL [mm]
Cc1nc(NC(=O)Nc2ccccc2)sc1C(=O)NN | > 13

system: Bacillus spizizenii; assay: Antibacterial activity against Bacillus subtilis ATCC 6633 assessed as growth inhibition at 1 mg/mL after 24 hrs by agar-cup diffusion method; format: functional; conditions: ATCC 6633, 24 h, read-out: DIZ; method in brief: as §1

Compound | zone of inhibition at 1000 µg/mL [mm]
Cc1nc(NC(=O)Nc2ccccc2)sc1C(=O)NN | > 13

system: SNB-75; assay: Cytotoxicity against human SNB75 cells assessed as growth inhibition at 10 uM after 48 hrs by SRB assay; format: functional; conditions: SNB-75, 48 h, read-out: GI
Method in brief: (§2)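 NCI-60 one-dose primary screen run by the NCI Drug Evaluation Branch across the full 60-line panel. Single high-dose treatment with 48 h continuous drug exposure. Cell growth estimated by sulforhodamine B protein staining. Results given as percent growth of treated cells and expressed as percentage growth inhibition.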

Compound | inhibition of growth at 10 µM [%]
Cc1nc(NC(=O)Nc2ccccc2)sc1C(=O)NN | < 10

system: SF-268; assay: Cytotoxicity against human SF268 cells assessed as growth inhibition at 10 uM after 48 hrs by SRB assay; format: functional; conditions: SF-268, 48 h, read-out: GI; method in brief: as §2

Compound | inhibition of growth at 10 µM [%]
Cc1nc(NC(=O)Nc2ccccc2)sc1C(=O)NN | < 10

system: PC-3; assay: Cytotoxicity against human PC3 cells assessed as growth inhibition at 10 uM after 48 hrs by SRB assay; format: functional; conditions: PC-3, 48 h, read-out: GI; method in brief: as §2

Compound | inhibition of growth at 10 µM [%]
Cc1nc(NC(=O)Nc2ccccc2)sc1C(=O)NN | < 10

system: UACC-62; assay: Cytotoxicity against human UACC62 cells assessed as growth inhibition at 10 uM after 48 hrs by SRB assay; format: functional; conditions: UACC-62, 48 h, read-out: GI; method in brief: as §2

Compound | inhibition of growth at 10 µM [%]
Cc1nc(NC(=O)Nc2ccccc2)sc1C(=O)NN | 11.9

system: SK-MEL-2; assay: Cytotoxicity against human SK-MEL-2 cells assessed as growth inhibition at 10 uM after 48 hrs by SRB assay; format: functional; conditions: SK-MEL-2, 48 h, read-out: GI; method in brief: as §2

Compound | inhibition of growth at 10 µM [%]
Cc1nc(NC(=O)Nc2ccccc2)sc1C(=O)NN | 37.8

system: not listed separately; assay: Cytotoxicity against human UO31 cells assessed as growth inhibition at 10 uM after 48 hrs by SRB assay; format: functional; conditions: UO-31, 48 h, read-out: GI; method in brief: as §2

Compound | inhibition of growth at 10 µM [%]
Cc1nc(NC(=O)Nc2ccccc2)sc1C(=O)NN | 28

system: RPMI-8226; assay: Cytotoxicity against human RPMI8226 cells assessed as growth inhibition at 10 uM after 48 hrs by SRB assay; format: functional; conditions: RPMI-8226, 48 h, read-out: GI; method in brief: as §2

Compound | inhibition of growth at 10 µM [%]
Cc1nc(NC(=O)Nc2ccccc2)sc1C(=O)NN | < 10

system: MOLT-4; assay: Cytotoxicity against human MOLT4 cells assessed as growth inhibition at 10 uM after 48 hrs by SRB assay; format: functional; conditions: MOLT-4, 48 h, read-out: GI; method in brief: as §2

Compound | inhibition of growth at 10 µM [%]
Cc1nc(NC(=O)Nc2ccccc2)sc1C(=O)NN | < 10

system: CCRF-CEM; assay: Cytotoxicity against human CCRF-CEM cells assessed as growth inhibition at 10 uM after 48 hrs by SRB assay; format: functional; conditions: read-out: GI; method in brief: as §2

Compound | inhibition of growth at 10 µM [%]
Cc1nc(NC(=O)Nc2ccccc2)sc1C(=O)NN | < 10

system: IGROV-1; assay: Cytotoxicity against human IGROV1 cells assessed as growth inhibition at 10 uM after 48 hrs by SRB assay; format: functional; conditions: IGROV-1, 48 h, read-out: GI; method in brief: as §2

Compound | inhibition of growth at 10 µM [%]
Cc1nc(NC(=O)Nc2ccccc2)sc1C(=O)NN | < 10

system: T47D; assay: Cytotoxicity against human T47D cells assessed as growth inhibition at 10 uM after 48 hrs by SRB assay; format: functional; conditions: read-out: GI; method in brief: as §2

Compound | inhibition of growth at 10 µM [%]
Cc1nc(NC(=O)Nc2ccccc2)sc1C(=O)NN | < 10

system: MDA-MB-468; assay: Cytotoxicity against human MDA-MB-468 cells assessed as growth inhibition at 10 uM after 48 hrs by SRB assay; format: functional; conditions: MDA-MB-468, 48 h, read-out: GI; method in brief: as §2

Compound | inhibition of growth at 10 µM [%]
Cc1nc(NC(=O)Nc2ccccc2)sc1C(=O)NN | < 10

system: not listed separately; assay: Cytotoxicity against human NCI-ADR-RES cells assessed as growth inhibition at 10 uM after 48 hrs by SRB assay; format: functional; conditions: read-out: GI; method in brief: as §2

Compound | inhibition of growth at 10 µM [%]
Cc1nc(NC(=O)Nc2ccccc2)sc1C(=O)NN | 6.43

system: MCF7; assay: Cytotoxicity against human MCF7 cells assessed as growth inhibition at 10 uM after 48 hrs by SRB assay; format: functional; conditions: MCF7, 48 h, read-out: GI; method in brief: as §2

Compound | inhibition of growth at 10 µM [%]
Cc1nc(NC(=O)Nc2ccccc2)sc1C(=O)NN | 2.96

system: SW-620; assay: Cytotoxicity against human SW620 cells assessed as growth inhibition at 10 uM after 48 hrs by SRB assay; format: functional; conditions: SW-620, 48 h, read-out: GI; method in brief: as §2

Compound | inhibition of growth at 10 µM [%]
Cc1nc(NC(=O)Nc2ccccc2)sc1C(=O)NN | < 10

system: HT-29; assay: Cytotoxicity against human HT-29 cells assessed as growth inhibition at 10 uM after 48 hrs by SRB assay; format: functional; conditions: HT-29, 48 h, read-out: GI; method in brief: as §2

Compound | inhibition of growth at 10 µM [%]
Cc1nc(NC(=O)Nc2ccccc2)sc1C(=O)NN | < 10

system: HCC 2998; assay: Cytotoxicity against human HCC2998 cells assessed as growth inhibition at 10 uM after 48 hrs by SRB assay; format: functional; conditions: HCC 2998, 48 h, read-out: GI; method in brief: as §2

Compound | inhibition of growth at 10 µM [%]
Cc1nc(NC(=O)Nc2ccccc2)sc1C(=O)NN | 6.85

system: NCI-H522; assay: Cytotoxicity against human NCI-H522 cells assessed as growth inhibition at 10 uM after 48 hrs by SRB assay; format: functional; conditions: NCI-H522, 48 h, read-out: GI; method in brief: as §2

Compound | inhibition of growth at 10 µM [%]
Cc1nc(NC(=O)Nc2ccccc2)sc1C(=O)NN | 63.4

system: NCI-H322M; assay: Cytotoxicity against human NCI-H322M cells assessed as growth inhibition at 10 uM after 48 hrs by SRB assay; format: functional; conditions: read-out: GI; method in brief: as §2

Compound | inhibition of growth at 10 µM [%]
Cc1nc(NC(=O)Nc2ccccc2)sc1C(=O)NN | 22

system: HOP-92; assay: Cytotoxicity against human HOP92 cells assessed as growth inhibition at 10 uM after 48 hrs by SRB assay; format: functional; conditions: HOP-92, 48 h, read-out: GI; method in brief: as §2

Compound | inhibition of growth at 10 µM [%]
Cc1nc(NC(=O)Nc2ccccc2)sc1C(=O)NN | < 10

system: Pseudomonas aeruginosa; assay: Bactericidal activity against Pseudomonas aeruginosa ATCC 27853 after 18 hrs; format: functional; conditions: ATCC 27853, 18 h
Method in brief: (§3)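 Continuation of the broth-dilution MIC test. A loopful from each tube without visible growth spread on a quarter of a Mueller-Hinton agar plate and incubated 18 h. Lowest concentration giving no growth on subculture taken as the MBC.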

Compound | MBC [µg/mL]
Cc1nc(NC(=O)Nc2ccccc2)sc1C(=O)NN | 100 (≈ 343 µM)

system: Pseudomonas aeruginosa; assay: Antibacterial activity against Pseudomonas aeruginosa ATCC 27853 assessed as growth inhibition after 48 hrs by two-fold serial dilution assay; format: functional; conditions: ATCC 27853, 48 h
Method in brief: (§4)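 Twofold serial broth dilution run on compounds giving inhibition zones of 13 mm or more. Organisms pre-grown in suitable broth at 37 °C, 24 h for bacteria and 48 h for fungi. Dilution series 200, 100, 50, 25, 12.5, 6.25. Each 5 mL tube inoculated with 0.1 mL and incubated 37 °C for 48 h. Tubes scored for presence or absence of growth.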

MIC [µg/mL] | Compound
50 (≈ 172 µM) | Cc1nc(NC(=O)Nc2ccccc2)sc1C(=O)NN

system: Escherichia coli; assay: Bactericidal activity against Escherichia coli ATCC 25922 after 18 hrs; format: functional; conditions: ATCC 25922, 18 h; method in brief: as §3

Compound | MBC [µg/mL]
Cc1nc(NC(=O)Nc2ccccc2)sc1C(=O)NN | 12.5 (≈ 42.9 µM)

system: Escherichia coli; assay: Antibacterial activity against Escherichia coli ATCC 25922 assessed as growth inhibition after 48 hrs by two-fold serial dilution assay; format: functional; conditions: ATCC 25922, 48 h; method in brief: as §4

MIC [µg/mL] | Compound
12.5 (≈ 42.9 µM) | Cc1nc(NC(=O)Nc2ccccc2)sc1C(=O)NN

system: Bacillus spizizenii; assay: Bactericidal activity against Bacillus subtilis ATCC 6633 after 18 hrs; format: functional; conditions: ATCC 6633, 18 h; method in brief: as §3

Compound | MBC [µg/mL]
Cc1nc(NC(=O)Nc2ccccc2)sc1C(=O)NN | 25 (≈ 85.8 µM)

system: Bacillus spizizenii; assay: Antibacterial activity against Bacillus subtilis ATCC 6633 assessed as growth inhibition after 48 hrs by two-fold serial dilution assay; format: functional; conditions: ATCC 6633, 48 h; method in brief: as §4

MIC [µg/mL] | Compound
25 (≈ 85.8 µM) | Cc1nc(NC(=O)Nc2ccccc2)sc1C(=O)NN

system: Staphylococcus aureus; assay: Bactericidal activity against Staphylococcus aureus ATCC 6538 after 18 hrs; format: functional; conditions: ATCC 6538, 18 h; method in brief: as §3

Compound | MBC [µg/mL]
Cc1nc(NC(=O)Nc2ccccc2)sc1C(=O)NN | 12.5 (≈ 42.9 µM)

system: Staphylococcus aureus; assay: Antibacterial activity against Staphylococcus aureus ATCC 6538 assessed as growth inhibition after 48 hrs by two-fold serial dilution assay; format: functional; conditions: ATCC 6538, 48 h; method in brief: as §4

MIC [µg/mL] | Compound
12.5 (≈ 42.9 µM) | Cc1nc(NC(=O)Nc2ccccc2)sc1C(=O)NN

system: Staphylococcus aureus; assay: Antibacterial activity against Staphylococcus aureus ATCC 6538 assessed as growth inhibition at 1 mg/mL after 24 hrs by agar-cup diffusion method; format: functional; conditions: ATCC 6538, 24 h, read-out: DIZ; method in brief: as §1

Compound | zone of inhibition at 1000 µg/mL [mm]
Cc1nc(NC(=O)Nc2ccccc2)sc1C(=O)NN | > 13

system: Pseudomonas aeruginosa; assay: Antibacterial activity against Pseudomonas aeruginosa ATCC 27853 assessed as growth inhibition at 1 mg/mL after 24 hrs by agar-cup diffusion method; format: functional; conditions: ATCC 27853, 24 h, read-out: DIZ; method in brief: as §1

Compound | zone of inhibition at 1000 µg/mL [mm]
Cc1nc(NC(=O)Nc2ccccc2)sc1C(=O)NN | > 13
